Rows were chosen to be rich in hits. Some 9.8% of all compounds tested hit in one or more screens of this group.
Calpain2 inh: inhibitors of pig calpain II; purified calpain II, fluorogenic peptide substrate, 30 min; inhibition, % at 16 µM; 220,000 compounds, 0.37% hits;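 active means inhibition above about 50%, limit read from the data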
Rad51 HR inh: blocks human Rad51 in homologous recombination | hRad51 DNA strand exchange, fluorescence dequenching | inhibition, % at 10 µM | 200,000 compounds, 0.085% hits | AID 1385;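 active means inhibition above 40% at the single screening dose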;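 further: 0% = DMSO control wells and 100% = blanks with heterologous ssDNA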
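System: human Rad51 nucleoprotein filaments preassembled on unlabelled ssDNA. Reagent: labelled 47-mer dsDNA for strand exchange. Schedule: 30-min compound preincubation and 15-min exchange, both room temperature. Measured by: FRET fluorescence dequenching, excitation 485 nm, emission 520 nm. Read-out: Fluorescence-based percent inhibition, control- and blank-normalised. Benchmarks: plate controls and plate blanks.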
PMI act: increases human mannose-6-phosphate isomerase activity | P34949 | purified human PMI, coupled resazurin fluorescence, 20 min; stronger effect = higher value; 1 = vehicle control, 0 substrate-free wells | 190,000 compounds, 0.005% hits | activation factor at 20 µM;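 active means activation factor of 2 or more at 20 µM, relative to plate controls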
Target sequence (P34949 whole entry, looked up): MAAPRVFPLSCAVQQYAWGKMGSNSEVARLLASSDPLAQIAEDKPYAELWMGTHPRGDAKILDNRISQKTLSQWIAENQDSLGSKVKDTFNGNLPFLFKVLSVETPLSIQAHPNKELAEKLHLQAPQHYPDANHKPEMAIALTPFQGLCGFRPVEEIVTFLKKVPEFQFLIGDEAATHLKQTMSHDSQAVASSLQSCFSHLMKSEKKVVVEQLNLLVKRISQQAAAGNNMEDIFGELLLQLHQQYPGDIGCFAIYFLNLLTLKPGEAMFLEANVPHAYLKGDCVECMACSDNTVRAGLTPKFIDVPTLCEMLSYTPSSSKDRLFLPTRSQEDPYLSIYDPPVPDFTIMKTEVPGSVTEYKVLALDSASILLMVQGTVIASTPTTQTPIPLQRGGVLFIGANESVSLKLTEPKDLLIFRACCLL
Lmaj promast: inhibitors of Leishmania major promastigote growth; Leishmania major promastigotes, resazurin fluorescence viability; inhibition, % at 10 µM; 200,000 compounds, 9% hits; AID 1063; in the data active means inhibition above about 50%;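 further: promastigotes grown with compound for 44 hours at 28 °C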
PMI act satM6P: increases human PMI activity with near-saturating mannose 6-phosphate; P34949; coupled PMI enzyme assay, resazurin fluorescence, 20 min; stronger effect = higher value; 1 = untreated enzyme, 0 = substrate-free blank; activation factor at 20 µM; 190,000 compounds, 0.34% hits; AID 1216;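 active means activation factor of 2 or more at 20 µM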
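test system = human PMI in coupled enzyme assay | medium = HEPES-buffered pH 7.4 with magnesium and detergent | also added = 1.0 mM mannose-6-phosphate substrate with 0.22 mM NADP+ | compound = 20 µM single dose | times = 20 min incubation at room temperature | measured by = resorufin fluorescence (Ex 544/Em 590 nm) from resazurin via diaphorase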
WT yeast gro inh: growth inhibition of WT yeast, mitochondrial fusion screen. AID 1362. inhibition, % at 10 µM. 190,000 compounds, 2.1% hits. mitochondrial fusion phenotypic screen, WT strain; in the data active means inhibition above about 58%; tested in S. cerevisiae
An asterisk follows results filed as active; . = no result shown.

SMILES	Calpain2 inh	Rad51 HR inh	PMI act	Lmaj promast	PMI act satM6P	WT yeast gro inh
C[N+]1(CN2C(=O)C3C4C=CC(C4)C3C2=O)CCCCC1 (stereo not drawn)	-9.5	-3.1	.	.	.	.
CC1=C(C(=O)OCc2ccc3c(c2)OCO3)C(c2ccccc2)NC(=O)N1 (stereo not drawn)	-3.3	-5.5	0.9	18.7	0.9	4.8
COc1ccc(Cl)cc1-n1c(C)cc(C=O)c1C	-46.1	-2.7	1	78.1*	1	2.1
CCOc1ccc(-c2ccc(SCC(=O)Nc3nnc(CC)s3)nn2)cc1	1.7	.	1.2	-4.0	1.1	4.8
O=C(NC1=C(Nc2ccc(F)cc2)C(=O)c2ccccc2C1=O)c1ccc(Cl)cc1	-1.0	-37.7	0.7	95.9*	0.4	67.3*
CN1CCN(c2ccc([N+](=O)[O-])cc2/C=N/NC(=O)c2ccc(F)cc2)CC1	-7.4	.	0.9	11.0	0.9	24.0
CN(c1ccccc1)S(=O)(=O)c1cccc(NC(=O)CSc2nncs2)c1	14.9	.	0.8	72.1*	0.9	0.3
CC1C(c2ccccc2)N(C)C(c2ccccc2)CC1(O)c1ccccc1 (stereo not drawn)	13.6	-4.9	0.8	98.1*	1	58.5*
CCN1CCN(CC(O)COCc2cc(OC)c(OC)c(OC)c2)CC1 (stereo not drawn)	-3.7	17.7	1	-3.4	1	-1.3
CCOc1ccccc1Cn1c(=O)sc2ccccc21	51.0*	-4.0	0.8	16.0	0.9	19.0
CC(C)CNS(=O)(=O)c1ccc(CCC(=O)Nc2cc(Cl)ccc2Oc2ccccc2)cc1	71.2*	-9.2	0.8	19.4	0.9	17.8
COc1ccc(-c2csc(NC3=NCCCCC3)n2)cc1	4.2	-2.5	0.9	88.5*	1	9.0
CC(C)C(c1nnnn1Cc1cccs1)N1CCN(c2ccccc2)CC1 (stereo not drawn)	1.0	7.6	1	0.7	1	11.6
CCCCC(c1nnnn1CC1CCCO1)N1CCN(c2cc(Cl)ccc2C)CC1 (stereo not drawn)	16.7	-8.5	0.9	43.5	0.7	59.9*
Cc1nccc(-c2cccc(NC(=O)c3ccccc3Cl)c2)n1	0.7	10.0	.	.	.	.
CC1CCCCC1NCc1cccc([N+](=O)[O-])c1 (stereo not drawn)	7.4	-7.3	1	83.0*	1	1.8
O=C(c1ccc(N2CCCCC2)c([N+](=O)[O-])c1)N1CCOCC1	21.9	2.9	1	-7.5	1	-12.8
CCOC(=O)c1ccc(N2NC(=O)/C(=C/c3ccc(OC(=O)c4ccco4)c(OC)c3)C2=O)cc1	-61.9	-2.5	1.2	60.7*	1.2	15.6
CS(=O)(=O)Cc1nc2ccccc2oc1=O	-0.7	-1.4	0.9	99.9*	0.8	20.2
CCS(=O)(=O)NCC(c1cccnc1)N1CCN(c2ccc(F)cc2)CC1 (stereo not drawn)	-0.3	0.4	1.1	69.2*	1.1	-7.9
Cc1ccc(NC(=O)CCn2cc(C(F)(F)F)ccc2=O)cc1	-4.1	-0.1	.	.	.	.
CC1(C)Cc2ccccc2C(Nn2cnnc2)=N1	32.5	-2.7	1	2.7	0.8	-0.2
O=C(CCc1ccccc1)Nc1nnc(-c2cccs2)o1	-8.3	9.6	1	57.0*	1.1	2.9
O=C(/C=C/c1ccc([N+](=O)[O-])cc1)c1cccnc1	-5.5	4.6	1.2	94.7*	1.1	-17.5
CCOC(=O)c1ccc(NC(=O)CC2S/C(=N/N=C/c3c[nH]c4ccccc34)NC2=O)cc1 (stereo not drawn)	-30.3	-3.2	0.8	62.4*	0.9	10.4
SMILES	Calpain2 inh	Rad51 HR inh	PMI act	Lmaj promast	PMI act satM6P	WT yeast gro inh
CCOC(=O)c1c(-c2ccc(OC)cc2)cn2ccccc12	-75.5	-3.3	1	-0.6	0.9	10.2
S=C(Nc1ccc(Cl)cc1)NC1CC2CCCC(C1)N2C1CC1 (stereo not drawn)	-13.9	-3.1	1	38.5	1	23.1
O=C(N/N=C\c1ccc([N+](=O)[O-])o1)c1cncc(Br)c1	-2.8	.	.	.	.	.
CCOc1ccc(/C=C/C(=O)Nc2cccc(C(C)=O)c2)cc1	6.5	-9.3	1	-4.4	1	8.0
Cc1cc(=O)[nH]c(N/N=C/c2cn(CCC#N)nc2-c2ccccc2)n1	41.5	5.9	0.9	-2.5	1	9.6
O=C(NC(Cc1c[nH]c2ccccc12)C(=O)N/N=C/c1ccc(Cl)cc1)c1cccs1 (stereo not drawn)	-97.5	-6.3	0.8	30.0	0.9	-2.7
CC(=O)Nc1ccc(S(=O)(=O)Nc2cccc3[nH]ncc23)cc1	50.7*	6.1	1	-6.2	0.9	-17.7
CCN1CCCC1CNC(=O)C(=O)NC(C)c1ccccc1 (stereo not drawn)	-2.6	-0.5	0.9	-1.9	1	-15.2
CCCOC(=O)Nc1nc2ccccc2o1	-6.1	-12.8	1.1	0.6	1	2.7
O=C(/C=C/Nc1ccc(S(=O)(=O)Nc2ncccn2)cc1)c1ccc2ccccc2c1	-8.5	12.6	.	.	.	.
O=C(COc1cccnc1[N+](=O)[O-])NCCc1ccccc1	-12.8	9.3	1.1	-6.2	1	-4.3
CCOc1ccc(C(=O)NC(=S)Nc2cccc(NC(=O)c3ccco3)c2)cc1[N+](=O)[O-]	-27.4	0.1	0.8	21.1	0.9	-8.5
C/C(=N\NC(N)=O)c1ccc(Cl)s1	-2.7	0.6	.	.	.	.
Cc1cccc(NC(=S)NC2CC3CCCC(C2)N3Cc2ccco2)c1 (stereo not drawn)	9.0	.	0.9	62.5*	0.9	-1.8
O=C(NC1CCCCC1)C(c1cccs1)N(Cc1cccs1)C(=O)c1cccs1 (stereo not drawn)	14.7	-1.6	0.9	98.7*	1	20.8
COCCCN1CN=C(Nc2nc3ccccc3o2)NC1	17.4	3.7	1.1	-2.1	1	-14.7
O=C(Nc1ccc(S(=O)(=O)Nc2ncccn2)cc1)c1ccc(N2CCCC2=O)cc1	-37.2	-19.8	.	.	.	.
Cn1nc(-c2ccccc2)c(N2CCCCC2)cc1=O	15.5	13.8	1	3.7	0.9	16.0
CN(Cc1nc(-c2cnccn2)no1)Cc1n[nH]c2c1CCCC2	45.7	-5.4	1	-4.9	1	7.1
CCc1ccccc1N(C(C)=O)c1nc(CN=C=S)cs1	48.2	-5.8	1.1	-0.3	1.1	9.0
Cc1cc(C)cc(C(=O)N2CC(C)SC2=Nc2cccc(S(=O)(=O)N(C)C)c2)c1 (stereo not drawn)	8.1	-11.7	0.8	98.0*	0.9	-6.2
CC(C)(C)NC(=O)C(c1ccccn1)N(C(=O)C1CSC(=O)C1)c1ccccc1F (stereo not drawn)	-11.4	21.6	1.1	-0.1	1.1	5.2
CC(NCc1ccc(S(N)(=O)=O)cc1)C(=O)Nc1ccc([N+](=O)[O-])cc1Cl (stereo not drawn)	-16.4	5.7	1.1	6.7	1.1	9.0
CCN(CC)c1ccc(/C=N/NC(=O)c2cccc(N3CCCC3=O)c2)cc1	16.3	-0.1	0.9	0.0	0.9	-5.1
COc1cc(CN2CCC(C(=O)N3CCN(c4ccccc4F)CC3)CC2)ccc1O	0.1	-2.6	0.8	62.8*	0.9	-8.1

Screening results (PubChem BioAssay)
